Test results as given in ChEMBL document CHEMBL4513216, “Probing the Open Global Health Chemical Diversity Library for Multistage-Active Starting Points for Next-Generation Antimalarials” (ACS Infect Dis, 2020).

Assay: Toxicity liver stage against HepG2, at 10uM
Type: cell-based
Design: test concentration 10 uM, cell line HepG2-A16-CD81EGFP
Conditions: human, HepG2-A16-CD81EGFP cells; read-out: INHIBITION
Summary of the method: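 Uninfected HepG2-A16-CD81EGFP cells, 3 × 10^3 per well, 1536-well, plated on prespotted compound at 10 μM final, parasite-free screening media added to match infected plates; puromycin 10 μM positive, DMSO 0.5% negative; run in parallel with 48 h PbLuc assay at 37 °C, 5% CO2; viability by CellTiter-Glo luminescence, normalized to controls.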
For `CC(C)c1nc(C2CCCN(c3cnc4ccccc4n3)C2)no1` (stereo not given), the cytotoxicity at 10 µM was 2.11%. With `Cc1cc(C(=O)N2CC[C@@]3(O)CCN(C(=O)N4CCCC4)C[C@H]3C2)no1` the cytotoxicity at 10 µM was -6.74%. In the case of `O=C(CN1CCOCC1)N1CCN(C2CCc3ccc(F)cc32)CC1` (stereo not given), the cytotoxicity at 10 µM was 6.24%. With `COc1ccc(CN2C[C@@H](OCc3ccccn3)[C@H]3COC[C@H]32)cc1` the cytotoxicity at 10 µM was 3.63%. `CCNC(=O)N1CCCCC1CCNS(C)(=O)=O` (stereo not given) showed a cytotoxicity at 10 µM of -7.71%. `CN(C)C(=O)c1cc2c(nc1NCC1CC1)CCN(CC1CC1)CC2` showed a cytotoxicity at 10 µM of 7.54%. With `CN1N=C(C(=O)N2CCCC(n3cccn3)C2)CCC1=O` (stereo not given) the cytotoxicity at 10 µM was -19%. Compound `CS(=O)(=O)CCCNCc1c(Cl)cccc1N1CCCC1` has a cytotoxicity at 10 µM of 1.18%. In the case of `CN(Cc1noc(C2CC2)n1)C1CCN(Cc2nc(C3CC3)no2)C1` (stereo not given), the cytotoxicity at 10 µM was -1.57%. Compound `COC1CCN(C(=O)CCn2ccc(=O)[nH]c2=O)CC1` has a cytotoxicity at 10 µM of -4.73%. In the case of `CCOC(=O)[C@@H]1[C@@H](c2ccccc2)CN2CCNC[C@H]12`, the cytotoxicity at 10 µM was 3.8%. With `Cc1ccc2cccc(S(=O)(=O)N(C)CC3CCN(C)CC3)c2n1` the cytotoxicity at 10 µM was -1.6%. Work on `CCN(CC)Cc1cc(C(=O)N2CCC3(CC2)NCCNC3=O)c(C)o1` yielded a cytotoxicity at 10 µM of 4.01%. `Cc1cnn(CC2CN(CCS(=O)(=O)c3ccccc3)CCO2)c1` (stereo not given) gave a cytotoxicity at 10 µM of -3.08%. `CC(C)=CCCC1(C)CCC(=O)N(CCNc2nc(C)cc(=O)[nH]2)C1` (stereo not given) showed a cytotoxicity at 10 µM of 3.18%. With `CN1CCC2(CC1)CN(C(=O)c1ccncc1)Cc1ccccc12` the cytotoxicity at 10 µM was -86.3%. In the case of `COC(=O)c1cccc(C(=O)N(C)Cc2cccc(F)c2)c1`, the cytotoxicity at 10 µM was 5.75%. In the case of `COc1ccc(F)c(NCc2ccc(C(=O)N(C)C)[nH]2)c1`, the cytotoxicity at 10 µM was 7.31%. Compound `Cc1ccc(C(=O)N2CCN(c3ccnc4ccsc34)CC2)o1` has a cytotoxicity at 10 µM of 38.7%. Compound `CCc1nc(CC(=O)N2CCN(c3cnccn3)CC2)cs1` has a cytotoxicity at 10 µM of 1.97%. `O=C(Cc1ccc2c(c1)CCO2)N1CCN(c2cnccn2)CC1` showed a cytotoxicity at 10 µM of -11.3%. Work on `c1cc(-c2c[nH]c([C@@H]3COCCN3C3CCCCC3)n2)ccn1` yielded a cytotoxicity at 10 µM of 7.66%. `COc1ccc(CCC(=O)NCCN2CCC(c3cccs3)CC2)cc1` gave a cytotoxicity at 10 µM of 4.59%. In the case of `CC(C)(C)n1ncc(C(=O)NCCCC(N)=O)c1C(F)(F)F`, the cytotoxicity at 10 µM was 8.85%. `CSc1ccc(C2CC(=O)Nc3c2c(=O)[nH]n3C(C)C)cc1` (stereo not given) gave a cytotoxicity at 10 µM of 6.71%. `CC(C)(C)OC(=O)NC(C)(C(N)=O)c1cccc(Cl)c1` (stereo not given) showed a cytotoxicity at 10 µM of 18.3%. `CCC1COCCN1C(=O)NCc1nccn1CCc1ccccc1` (stereo not given) showed a cytotoxicity at 10 µM of 4.42%. With `COc1cc(C2(C(=O)NCCn3ccnc3)CCCC2)ccc1C` the cytotoxicity at 10 µM was 8%. With `CC(C)(C)c1ncc(C(=O)N2CCC(N3CCSCC3)CC2)c(O)n1` the cytotoxicity at 10 µM was 0.382%. Compound `NC(=O)N1CCCN(CCCSCc2ccccc2)CC1` has a cytotoxicity at 10 µM of -2.17%. Compound `CCN(CC)CCNc1nc(C(C)C)nc2c(C)nn(CC)c12` has a cytotoxicity at 10 µM of 8.99%. Compound `CNC(=O)C1(C)CN(c2nnc(C)c3ccccc23)CCO1` (stereo not given) has a cytotoxicity at 10 µM of -1.61%. With `O=S(=O)(NCC1CCOc2ccccc2C1)N1CCOCC1` (stereo not given) the cytotoxicity at 10 µM was -9.75%. With `Cc1cc(F)ccc1-n1cc(O)c(C(N)=O)n1` the cytotoxicity at 10 µM was -9.55%. `Cc1cnc(NC2CCc3c(ccc(=O)n3C)C2)nc1` (stereo not given) showed a cytotoxicity at 10 µM of -149%. In the case of `COc1ccc(N2CCCC3(C2)CN(c2ncccn2)CCO3)cc1` (stereo not given), the cytotoxicity at 10 µM was 15.3%. In the case of `N#CC1(C(=O)N2CCN(Cc3ccon3)CC2)CCC1`, the cytotoxicity at 10 µM was -5.97%. Compound `COCCN1CCN(S(C)(=O)=O)Cc2ccc(C)nc21` has a cytotoxicity at 10 µM of -5.06%. With `CN1CCC(N(CCc2ccccc2)C(=O)c2ccc(CO)cc2)CC1` the cytotoxicity at 10 µM was 1.63%. For `Cc1cnn(CC(C)Nc2cnc3ccccc3n2)c1` (stereo not given), the cytotoxicity at 10 µM was 14.5%. For `CN(Cc1nnc(C2CC2)o1)C(c1ccc(F)cc1)c1cccnc1` (stereo not given), the cytotoxicity at 10 µM was -4.06%. In the case of `CC(C)CN1CC(C(=O)NCc2ccnc(-n3cccn3)c2)CC1=O` (stereo not given), the cytotoxicity at 10 µM was -5.48%. `Cc1noc(C)c1CN(C)C(C)c1cccs1` (stereo not given) gave a cytotoxicity at 10 µM of -3.11%. For `O=C(c1ccccn1)N1CCC2(CC1)CN(c1cncnc1)C(=O)CO2`, the cytotoxicity at 10 µM was -67%. `CN(C)c1cc(C(=O)NCC2(c3cccc(F)c3)CCOCC2)ccn1` gave a cytotoxicity at 10 µM of 8.8%.
